Source: ChEMBL document CHEMBL3045438, “Synthesis and fungicidal evaluation of novel chalcone-based strobilurin analogues” (2007)
Values after ≈ are worked out from the molar mass of the structure shown.

Tests used:
Format in all cases: functional
[1] = test system: Pseudoperonospora cubensis; assay: Antifungal activity against Pseudoperonospora cubensis assessed as fungicidal activity at 200 mg/L (beneficial crop - cucumber)
In short: (§1)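 In vivo preventive test on cucumber as host plant.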

Rhizoctonia solani = assay: Antifungal activity against Rhizoctonia solani assessed as fungicidal activity at 200 mg/L (beneficial crop - cucumber); in short: as §1
Botrytis cinerea = assay: Antifungal activity against Botryotinia fuckeliana assessed as fungicidal activity at 200 mg/L (beneficial crop - cucumber); in short: as §1
Podosphaera fuliginea [2] = assay: Antifungal activity against Podosphaera fuliginea assessed as fungicidal activity at 200 mg/L (beneficial crop - cucumber); in short: as §1
[3] = test system: Pseudoperonospora cubensis; assay: Antifungal activity against Pseudoperonospora cubensis in cucumber plants under greenhouse conditions assessed as fungicidal activity by in vivo assay; in short: as §1
Podosphaera fuliginea [4] = assay: Antifungal activity against Podosphaera fuliginea in cucumber plants under greenhouse conditions assessed as fungicidal activity by in vivo assay; in short: as §1

Compound	inhibition at 200 µg/mL [1]	inhibition at 200 µg/mL (Rhizoctonia solani)	inhibition at 200 µg/mL (Botrytis cinerea)	inhibition at 200 µg/mL (Podosphaera fuliginea [2])	EC90 [3]	EC90 (Podosphaera fuliginea [4])
CO/C=C(/C(=O)OC)c1ccccc1COc1cccc(C(=O)/C=C/c2ccc(Br)cc2)c1	94%	0%	0%	45%	–	–
CO/C=C(/C(=O)OC)c1ccccc1COc1cccc(C(=O)/C=C/c2cccc(C)c2)c1	81%	0%	0%	0%	–	–
CO/C=C(/C(=O)OC)c1ccccc1COc1cccc(C(=O)/C=C/c2ccc(OC)c(OC)c2)c1	72%	0%	0%	0%	–	–
CO/C=C(/C(=O)OC)c1ccccc1COc1cccc(C(=O)/C=C/c2cccc(Br)c2)c1	99%	0%	0%	99%	113.64 µg/mL (≈ 224 µM)	–
CO/C=C(/C(=O)OC)c1ccccc1COc1cccc(C(=O)/C=C/c2ccc(C)c(C)c2)c1	100%	0%	0%	92%	–	139.47 µg/mL (≈ 305 µM)
CO/C=C(/C(=O)OC)c1ccccc1COc1cccc(C(=O)/C=C/c2c(F)cccc2Cl)c1	97%	0%	0%	13%	–	–
CO/C=C(/C(=O)OC)c1ccccc1COc1cccc(C(=O)/C=C/c2ccc(N(C)C)cc2)c1	0%	32%	0%	0%	–	–
CO/C=C(/C(=O)OC)c1ccccc1COc1cccc(C(=O)/C=C/c2ccc(C)cc2)c1	100%	0%	0%	97%	–	–
CO/C=C(/C(=O)OC)c1ccccc1COc1cccc(C(=O)/C=C/c2ccc(OC)cc2)c1	95%	0%	0%	0%	–	–
CO/C=C(/C(=O)OC)c1ccccc1COc1cccc(C(=O)/C=C/c2ccc(Cl)cc2)c1	100%	0%	0%	96%	–	–
CO/C=C(/C(=O)OC)c1ccccc1COc1cccc(C(=O)/C=C/c2ccc(Cl)c(Cl)c2)c1	0%	0%	0%	0%	–	–
CO/C=C(/C(=O)OC)c1ccccc1COc1cccc(C(=O)/C=C/c2ccccc2Cl)c1	98%	0%	0%	94%	118.52 µg/mL (≈ 256 µM)	–
CO/C=C(/C(=O)OC)c1ccccc1COc1cccc(C(=O)/C=C/c2cccc(Cl)c2)c1	33%	0%	0%	30%	–	–
CO/C=C(/C(=O)OC)c1ccccc1COc1cccc(C(=O)/C=C/c2ccc(F)cc2)c1	97%	0%	0%	31%	–	–
CO/C=C(/C(=O)OC)c1ccccc1COc1cccc(C(=O)/C=C/c2ccccc2)c1	96%	0%	0%	0%	–	–
CO/N=C(/C(=O)OC)c1ccccc1COc1ccccc1C [KRESOXIM-METHYL]	100%	–	–	100%	154.92 µg/mL (≈ 494 µM)	7.3 µg/mL (≈ 23.3 µM)
